# Laboratory results as given in the RNAGym collection of RNA variant scans (doi:10.1126/science.aae0568).
# Fewer inactive variants are shown than the library holds.
# B1: tRNA (parent)
# chain: GUUCCGUUGGCGUAAUGGUAACGCGUCUCCCUCCUAAGGAGAAGACUGCGGGUUCGAGUCCCGUACGGAACG
# Variants of: B1
# Assay: yeast fitness relative to wild type (ratio to wild type); higher = fitter; tRNA-Arg(CCU), competitive growth, 37 C, YPD
# In short: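 Amplicons of the tRNA-Arg(CCU) gene were sequenced, 100-nucleotide paired-end, from the start population and from each end population of a pooled yeast competition. The competition, in six parallel replicates, lasted 24 hours in YPD at 37°C. Fitness relative to wild type was calculated from changes in genotype frequencies. Genotypes had to have ≥ 100 starting reads, and estimates < 0.5 were set to 0.5.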
row,Variant,yeast fitness
1,GUUCGGUUGGCGUAGUGGUAACGCGUCUCCCUCCUAAGGAGAAGACUGCGGGUAGGAGUCCCGUACGGAACG [C5G A15G U54A C55G],≤ 0.5
2,GUUCGGUUGGCGUCAUGGUAACGCGUCUCCCUCCUAACAAGACGACUGCGGGUUCGAGUGCCGUCCGGAACG [C5G A14C G38C G39A A43C C60G A65C],≤ 0.5
3,GUUCAGUUGGCGUAAUGGUAACGCGUCUCCCUCCGAAGGAGAAGACCGCGGGUUCGAGUCGCGUACGGAACG [C5A U35G U47C C61G],≤ 0.5
4,GUUCAGUUGGCGUAAUGGUAACGCGUCUCCCUCCCAAGGAGAAGACUGCGGGUUCGAGUCCCGUACGGAACG [C5A U35C],0.869
5,GUUCGGUUGGCGUCAUGGUAACGCGUCUACGUCCUAAGGAGAAGACUGCGGGUACGAGUCCCGUACGGAUCG [C5G A14C C29A C31G U54A A70U],0.545
6,GUUCGGUUGGCGUUAUGGUAACGCGUCUCCCUGCUAAGGAGAUGACUGCGGGUCCGAGUCCCGUACGGAACG [C5G A14U C33G A43U U54C],≤ 0.5
7,GUUCGGUUGGCGUUAUGAUAUCGCGUCUCCCUCCUAAGGAGCAGACUCCGGGUUCGAGUCCCGUACGGAACG [C5G A14U G18A A21U A42C G48C],≤ 0.5
8,GUUCAGUUGGCGUAAUGGUAACGCGUCUCCCUCCCAAGGAGAAAACUCCGGGUUGGAGUCCCGUACGGACCG [C5A U35C G44A G48C C55G A70C],≤ 0.5
9,GUUCGGUUGGCGUCAUGGUAACCCGUCUCCCUCCUAAAGAGAAGACUGCGGGUUCGACUCCCAUACGGAGCG [C5G A14C G23C G38A G58C G63A A70G],≤ 0.5
10,GUUCGGUUGGCGUAGUGGUAGCGCCUCUCCCUUCUAAGGAGAAGACUGCGGGUUCGAGUCCCGUACGGAACG [C5G A15G A21G G25C C33U],≤ 0.5
11,GUUCGGUUGGCGUCAUGGUAACGCGUCUCCCUCCUAGGGAGAAGACUGCGGGUUCGAGUCCGGUACGGUACG [C5G A14C A37G C62G A69U],≤ 0.5
12,GUUCGGUUGGCGUUAUGGUAACGCGUCUCCCUCCUAAGGAGAAGACUGCGGGUUCGAGUCCCGUACAGGACG [C5G A14U G67A A69G],0.503
13,GUUCGGUUGGCGUGAUGGUAACGCGUCUCCCUCCUUAGGAGAAGACUGCGGGUUCGAGUCCCGUACAGAACG [C5G A14G A36U G67A],≤ 0.5
14,GUUCGGUUGGCGUCAUGGUAACGCGUCUCCGUCCUAAGGAGAAGACUGCGGGUUCAAGUCCCGUACGGAUCG [C5G A14C C31G G56A A70U],≤ 0.5
15,GUUCGGUUGGCGUAUUGGUAACGCGUCUCAAUCCUAAGGAGAAGACUGCGGGUUCGAGUCCCGUAGGGAACG [C5G A15U C30A C31A C66G],≤ 0.5
16,GUUCGGUUGGCGUUAUGGUAACGCGUCUCCCUCCUAAGGAGAAGACUGCGGGUUCGAGUCCCGUACGCAACG [C5G A14U G68C],≤ 0.5
17,GUUCAGUUGGCGUAAUGGUAACGCGUCUCCCUCCUAAGGAGAAGACCGCGGGUUCGAGUCCCGUACGGAACG [C5A U47C],0.85
18,GUUCGGUUGGCGUGAUGGUAACGCGUCUCCCUCCUUAGGAGAAGACUGCGGGUUCGAGUCCCGUACGGAACG [C5G A14G A36U],0.647
19,GUUCGGUUGGCGUUAUGGUAACGCAUCUCCCUCCUAAGGAGAAGACUGCGGGUUCAAGUCCCGUACAGAACG [C5G A14U G25A G56A G67A],≤ 0.5

row,Variant,yeast fitness
1,GUUCGGUUGGCGUCAUGAUAACGCGUCUCCCUCCUAAGGAGAGGCUUGCGGGUUCGGGUCCCGUACGGAACG [C5G A14C G18A A43G A45C C46U A57G],≤ 0.5
2,GUUCAGUUGGCGUAAUGGUAACGCGUCUCCCUCCGAAGGAGAAGACUGCGGGUUCGAGUGCCGUACGGAACG [C5A U35G C60G],≤ 0.5
3,GUUCGGUUGGCGUGAUGGUAACGCGUCUCCCUCCUAAGGAGAAGACUGCGGGUUCGAGUCCCGUACGGAACG [C5G A14G],0.999
4,GUUCGGUUGGCGUUAUGGUAACGGGUCUCCCUCCUAAGGAGAAGACUGCGGGUUCGAGUCCCGUACGGAUCG [C5G A14U C24G A70U],≤ 0.5
5,GUUCGGUUGGCGUCAUGGUAACGCGUCUUCCUGCUAAGGAGAAGACUGCGGGUUCGAGUCCCGUACGGAACG [C5G A14C C29U C33G],≤ 0.5
6,GUUCAGUUGGCGUAAUGGUAACGCGUCUCCCUCCUAAGGAGAAGACUGCGGGGUCGAGUACCGUACGGAACG [C5A U53G C60A],≤ 0.5
7,GUUCGGUUGGCGUGAUAGUAACGCGUCUCCCCCCUAAGGAGAAGACUGCGGGUUCCAGUGCCGUACGGAACG [C5G A14G G17A U32C G56C C60G],0.554
8,GUUCGGUUGGCGUCAUGGUAACGCAUCUCCCCCCUAAGGACAAGACUGCAGGUUCGAGUCGCGUACGGAACG [C5G A14C G25A U32C G41C G50A C61G],≤ 0.5
9,GUUCAGUUGGCGUAAUGGUAACGCGUCUCCCUCCCUAGGAGAAGACUGCGGGUUCGAGUCCCGUACGGAACG [C5A U35C A36U],0.57
10,GUUCAGUUGGCGUAAUGGUAACGCGUCUCCCGCCUAAGGAGAAGACUGCGGGUUCGAGUCCCGUACGGAACG [C5A U32G],0.584
11,GUUCGGUUGGCGUACUGCUAACGCGUCUCCCUCCUAAGGAGAAGACUGUGGGUUCGAGUCCCGAACGGUACG [C5G A15C G18C C49U U64A A69U],≤ 0.5
12,GUUCGGUUGGCGUAUUGGUAACGCGUCUCCCUCCAAAGGAGAAGACUGCAGGUGCGAGUCCCGUACGGAACG [C5G A15U U35A G50A U54G],≤ 0.5
13,GUUCGGUUGGCGUUAUGGUAACGCGUCUCCCUCCUCAGGAGAAGACUGCGGGUUCGAGUCGAGUACGGCACG [C5G A14U A36C C61G C62A A69C],≤ 0.5
14,GUUCGGUUGGCGUAGUGGUAACGCGUGACCCACCUAAGGAGAAGGUUGCGGGUUCCAGUCUCGUACGGAACG [C5G A15G C27G U28A U32A A45G C46U G56C C61U],0.736
15,GUUCGGUUGGCGUAUUGGUAACGCGUCUCCCUCCUAAGGAGAAGAUUGCGGGUUCGAGUCCCGUACGGAGCG [C5G A15U C46U A70G],≤ 0.5
16,GUUCGGUUGGCGUAGUGGUAACGCGUCUCCCUCCUAAGGAGAAGACUGCGGGUUCGAGUCUCGUACGGAACG [C5G A15G C61U],0.539
17,GUUCGGUUGGCGUCAUGAUAACGCGUCUCCCUCCUAAGGAGAGGCUUGCGGGUUCGAGUCCCGUACGGCACG [C5G A14C G18A A43G A45C C46U A69C],≤ 0.5
18,GUUCGGUUGGCGUUAUGGUAACGCGUCUCCCUCCUAUGGAGAAGCCUGCGGGUUCGAGUCCUGUACGGAACG [C5G A14U A37U A45C C62U],≤ 0.5
